Data as given in ChEMBL document CHEMBL1158589, “Benzimidazole and imidazole inhibitors of histone deacetylases: Synthesis and biological activity” (Bioorg Med Chem Lett, 2010).

Assays:
[1] = biological target: T1, Protein deacetylase HDAC6 (Homo sapiens, UniProt Q9UBN7); experiment: Inhibition of human recombinant HDAC6
T1 sequence (Q9UBN7 whole entry): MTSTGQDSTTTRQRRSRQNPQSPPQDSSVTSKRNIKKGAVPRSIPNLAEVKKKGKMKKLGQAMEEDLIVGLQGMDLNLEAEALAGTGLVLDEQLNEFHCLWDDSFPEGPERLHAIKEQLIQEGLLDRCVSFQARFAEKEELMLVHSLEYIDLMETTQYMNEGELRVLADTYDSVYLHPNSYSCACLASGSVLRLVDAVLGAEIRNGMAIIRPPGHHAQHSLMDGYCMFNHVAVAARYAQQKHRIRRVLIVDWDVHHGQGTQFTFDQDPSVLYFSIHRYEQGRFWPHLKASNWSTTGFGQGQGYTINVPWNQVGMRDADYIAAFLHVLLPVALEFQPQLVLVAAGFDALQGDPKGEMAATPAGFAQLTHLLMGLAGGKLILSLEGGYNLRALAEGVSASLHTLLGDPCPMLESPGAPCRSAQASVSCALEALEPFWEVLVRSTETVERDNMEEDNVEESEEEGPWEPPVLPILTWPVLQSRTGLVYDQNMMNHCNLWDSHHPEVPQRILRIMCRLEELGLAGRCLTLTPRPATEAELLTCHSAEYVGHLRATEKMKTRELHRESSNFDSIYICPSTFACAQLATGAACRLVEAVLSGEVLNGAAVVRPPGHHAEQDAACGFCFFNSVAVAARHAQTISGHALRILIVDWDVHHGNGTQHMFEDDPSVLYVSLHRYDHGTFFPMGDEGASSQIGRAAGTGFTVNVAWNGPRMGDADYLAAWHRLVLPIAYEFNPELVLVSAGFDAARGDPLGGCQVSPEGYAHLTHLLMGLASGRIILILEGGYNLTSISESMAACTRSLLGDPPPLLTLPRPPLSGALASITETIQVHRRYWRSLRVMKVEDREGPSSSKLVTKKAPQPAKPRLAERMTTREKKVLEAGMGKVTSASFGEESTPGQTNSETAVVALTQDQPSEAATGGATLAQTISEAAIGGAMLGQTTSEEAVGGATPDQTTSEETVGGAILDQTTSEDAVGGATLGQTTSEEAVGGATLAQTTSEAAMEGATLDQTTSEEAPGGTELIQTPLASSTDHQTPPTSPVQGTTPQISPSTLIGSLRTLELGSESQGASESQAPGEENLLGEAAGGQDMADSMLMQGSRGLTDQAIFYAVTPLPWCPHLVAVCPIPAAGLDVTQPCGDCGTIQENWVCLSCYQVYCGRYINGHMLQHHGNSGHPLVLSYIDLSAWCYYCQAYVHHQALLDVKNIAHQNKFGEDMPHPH
How it was run: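 Purified recombinant human HDAC-2 or HDAC-6 at known enzyme concentration with tBOC(Ac)-Lys-AMC as substrate. IC50 is the mean of at least three experiments.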

Histone deacetylase 8 = biological target: T2, Histone deacetylase 8 (Homo sapiens, UniProt Q9BY41); experiment: Inhibition of human recombinant HDAC8
T2 sequence (Q9BY41 whole entry): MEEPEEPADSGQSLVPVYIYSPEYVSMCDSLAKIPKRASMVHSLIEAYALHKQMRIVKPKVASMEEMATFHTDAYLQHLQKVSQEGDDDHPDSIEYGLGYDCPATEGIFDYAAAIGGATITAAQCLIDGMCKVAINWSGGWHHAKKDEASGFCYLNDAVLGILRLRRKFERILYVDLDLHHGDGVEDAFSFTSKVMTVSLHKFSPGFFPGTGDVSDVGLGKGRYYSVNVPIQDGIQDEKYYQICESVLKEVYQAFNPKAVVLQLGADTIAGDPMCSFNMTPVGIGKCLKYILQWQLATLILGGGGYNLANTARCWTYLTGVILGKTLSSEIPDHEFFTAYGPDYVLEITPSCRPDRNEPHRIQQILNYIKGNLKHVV

A549 = experiment: Cytotoxicity against human A549 cells assessed as NADH level after 72 hrs by MTS cells; type: functional, cell-based; conditions: A549, 72 h
How it was run: (§1)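 Human A549 lung, HL60 leukemia and PC3 prostate cancer lines incubated with compound for 72 h. Viability read by MTS colorimetric assay from remaining NADH; EC50 calculated; mean of at least two experiments.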

HL-60 = experiment: Cytotoxicity against human HL60 cells assessed as NADH level after 72 hrs by MTS cells; type: functional, cell-based; conditions: HL-60, 72 h; how it was run: as §1
PC-3 = experiment: Cytotoxicity against human PC3 cells assessed as NADH level after 72 hrs by MTS cells; type: functional, cell-based; conditions: PC-3, 72 h; how it was run: as §1

SMILES | IC50 [1] [nM] | IC50 (Histone deacetylase 8) [nM] | EC50 (A549) [nM] | EC50 (HL-60) [nM] | EC50 (PC-3) [nM]
O=C(/C=C/c1cccc(-c2nc3ccccc3n2CCN2CCCCC2)c1)NO | 40 | 100 | 1200 | 300 | 600
O=C(/C=C/c1cccc(-c2nc3ccccc3n2-c2ccccc2)c1)NO | – | 50 | 16000 | 1600 | 4000
Cn1c(-c2cccc(/C=C/C(=O)NO)c2)nc2ccccc21 | 79 | 100 | 12000 | 2000 | 7900
Cc1c(-c2ccccc2)nc(-c2cccc(/C=C/C(=O)NO)c2)n1[C@@H]1CCCN(C(C)C)C1 | 79 | 31 | 500 | 40 | 100
Cc1c(-c2ccccc2)nc(-c2cccc(/C=C/C(=O)NO)c2)n1CCc1ccccc1 | 63 | 20 | 800 | 200 | 300
O=C(/C=C/c1cccc(-c2nc3ccccc3n2Cc2ccccc2)c1)NO | 63 | 40 | 6300 | 5000 | 1200
C[C@H](c1ccccc1)n1c(-c2cccc(/C=C/C(=O)NO)c2)nc2ccccc21 | 40 | 20 | 16000 | 3100 | 10000
CCN1CCC[C@H](n2c(-c3cccc(/C=C/C(=O)NO)c3)nc3ccccc32)C1 | 79 | 160 | 600 | 80 | 200
CC(C)n1c(-c2cccc(/C=C/C(=O)NO)c2)nc2ccccc21 | 100 | 40 | 5000 | 1000 | 2500
Cc1nc(-c2cccc(/C=C/C(=O)NO)c2)n(CCc2ccccc2)c1-c1ccccc1 | 79 | 25 | 1000 | 300 | 500
Cc1c(-c2ccccc2)nc(-c2cccc(/C=C/C(=O)NO)c2)n1[C@@H]1CCCN(C)C1 | 63 | 50 | 600 | 40 | 100
Cc1c(-c2ccccc2)nc(-c2cccc(/C=C/C(=O)NO)c2)n1CCN1CCOCC1 | 63 | 79 | 6300 | 300 | 1000
CCN1CCC[C@@H](n2c(-c3ccccc3)nc(C)c2-c2cccc(/C=C/C(=O)NO)c2)C1 | 630 | 400 | – | – | –
O=C(/C=C/c1cccc(-c2nc3ccccc3[nH]2)c1)NO | 100 | 63 | 25000 | 3100 | 10000
CN1CCCC(n2c(-c3cccc(/C=C/C(=O)NO)c3)nc3ccccc32)C1 (racemic) | 79 | 160 | 500 | 80 | 100
Cc1nc(C)n(CCc2ccccc2)c1-c1cccc(/C=C/C(=O)NO)c1 | 120 | 100 | – | – | –
CCN1CCCC(n2c(-c3cccc(/C=C/C(=O)NO)c3)nc3ccccc32)C1 (racemic) | 79 | 120 | 500 | 60 | 100
Cc1nc(-c2cccc(/C=C/C(=O)NO)c2)n([C@@H]2CCCN(C(C)C)C2)c1-c1ccccc1 | 100 | 40 | 400 | 30 | 200
Cc1nc(-c2cccc(/C=C/C(=O)NO)c2)n(CCN2CCOCC2)c1Cc1ccccc1 | 79 | 63 | 2500 | 200 | 600

SMILES | IC50 [1] [nM] | IC50 (Histone deacetylase 8) [nM] | EC50 (A549) [nM] | EC50 (HL-60) [nM] | EC50 (PC-3) [nM]
CN1CCC[C@H](n2c(-c3cccc(/C=C/C(=O)NO)c3)nc3ccccc32)C1 | 50 | 160 | 1200 | 160 | 300
Cc1c(Cc2ccccc2)nc(-c2cccc(/C=C/C(=O)NO)c2)n1[C@@H]1CCCN(C)C1 | 63 | 79 | 200 | 20 | 100
CCN1CCC[C@@H](n2c(-c3cccc(/C=C/C(=O)NO)c3)nc3ccccc32)C1 | 79 | 120 | 200 | 30 | 50
CCN(CC)CCn1c(-c2cccc(/C=C/C(=O)NO)c2)nc2ccccc21 | 79 | 63 | 4000 | 800 | 1200
O=C(/C=C/c1cccc(-c2nc3ccccc3n2CCN2CCCC2)c1)NO | – | 63 | 3100 | 500 | 600
O=C(/C=C/c1cccc(-c2nc3ccccc3n2[C@H]2CCCNC2)c1)NO | 25 | 120 | 2500 | 300 | 600
Cc1c(Cc2ccccc2)nc(-c2cccc(/C=C/C(=O)NO)c2)n1CCN1CCOCC1 | 79 | 50 | 4000 | 300 | 1000
COc1ccc(-n2c(-c3cccc(/C=C/C(=O)NO)c3)nc3ccccc32)cc1 | 63 | 63 | 4000 | 500 | 1200
Cc1nc(-c2ccccc2)n(CCc2ccccc2)c1-c1cccc(/C=C/C(=O)NO)c1 | 79 | 50 | – | – | –
CCN1CCC[C@@H](n2c(C)nc(C)c2-c2cccc(/C=C/C(=O)NO)c2)C1 | 400 | – | – | – | –
CCN1CCC[C@@H](n2c(-c3cccc(/C=C/C(=O)NO)c3)nc(Cc3ccccc3)c2C)C1 | 100 | 50 | 100 | 30 | 40
CCN1CCC[C@@H](n2c(-c3cccc(/C=C/C(=O)NO)c3)nc(C)c2-c2ccccc2)C1 | 79 | 50 | 300 | 40 | 80
O=C(/C=C/c1cccc(-c2nc3ccccc3n2C2CCCCC2)c1)NO | 25 | 50 | 3100 | 500 | 1600
O=C(/C=C/c1cccc(-c2nc3ccccc3n2CCCc2ccccc2)c1)NO | 20 | 25 | 12000 | 1200 | 4000
O=C(/C=C/c1cccc(-c2nc3ccccc3n2CCN2CCOCC2)c1)NO | 160 | 400 | 25000 | 1200 | 5000
O=C(/C=C/c1cccc(-c2nc3ccccc3n2C2CCCNC2)c1)NO (racemic) | 40 | 160 | 2500 | 300 | 500
CCN1CCC[C@@H](n2c(-c3cccc(/C=C/C(=O)NO)c3)nc(-c3ccccc3)c2C)C1 | 100 | 31 | 300 | 30 | 50
Cc1nc(Cc2ccccc2)n(CCc2ccccc2)c1-c1cccc(/C=C/C(=O)NO)c1 | 63 | 63 | – | – | –
CCN1CCC[C@@H](n2c(Cc3ccccc3)nc(C)c2-c2cccc(/C=C/C(=O)NO)c2)C1 | 500 | 100 | – | – | –
